Results taken from ChEMBL document CHEMBL3739259, “Defining Key Structural Determinants for the Pro-osteogenic Activity of Flavonoids” (J Nat Prod, 2015).
The source made the active and inactive calls. The calls are words filed in the database; no cut-off is given here.

What was measured:
[1] = test system: MSC; assay: (§1) Induction of osteogenic differentiation in human MSC assessed as increase in ALP activity at 1 uM using p-NPP as substrate after 9 days by colorimetric method relative to control; format: functional
Method in brief: (§2)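 ALP read on day 9 in passage-3 bone-marrow hMSCs cultured at high density in Os.D medium. Compound (1, 5 or 10 μM, 0.1% v/v DMSO final) was re-applied on days 0, 3 and 6. Colorimetric p-nitrophenyl phosphate method, normalised to time and cell number (pNP/min/20,000 cells). Expressed as % of untreated control; three independent triplicate experiments; one-way ANOVA versus vehicle.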

[2] = Cytotoxicity against human MSC assessed as decrease in cell number at 1 to 10 uM after 9 days by methylene blue staining based microscopy relative to control; conditions: 216 h
Method in brief: (§3)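 Passage-3 bone-marrow hMSCs, high density in Os.D medium, dosed with 1, 5 or 10 μM compound (0.1% v/v DMSO final) on days 0, 3 and 6 with medium changes. Cell number measured on day 9 by methylene blue proliferation assay. Expressed as % of untreated control; three independent triplicate experiments, mean ± SEM, one-way ANOVA versus vehicle.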

[3] = Cytotoxicity against human MSC assessed as cell viability at 1 uM measured on day 1 by alamar blue assay (reference value: 97 to 101%); conditions: MSC cells, read-out: Activity
[4] = Cytotoxicity against human MSC assessed as cell viability at 5 uM measured on day 1 by alamar blue assay (reference value: 97 to 101%); conditions: MSC cells, read-out: Activity
[5] = Cytotoxicity against human MSC assessed as cell viability at 10 uM measured on day 1 by alamar blue assay (reference value: 97 to 101%); conditions: MSC cells, read-out: Activity
[6] = Cytotoxicity against human MSC assessed as cell viability at 1 uM treated for 3 days measured on day 4 by alamar blue assay (reference value: 97 to 100%); conditions: MSC cells, read-out: Activity
[7] = Cytotoxicity against human MSC assessed as cell viability at 5 uM treated for 3 days measured on day 4 by alamar blue assay (reference value: 97 to 100%); conditions: MSC cells, read-out: Activity
[8] = Cytotoxicity against human MSC assessed as cell viability at 10 uM treated for 3 days measured on day 4 by alamar blue assay (reference value: 97 to 100%); conditions: MSC cells, read-out: Activity
[9] = Cytotoxicity against human MSC assessed as cell viability at 1 uM treated for 6 days measured on day 7 by alamar blue assay (reference value: 96 to 101%); conditions: MSC cells, read-out: Activity
[10] = Cytotoxicity against human MSC assessed as cell viability at 5 uM treated for 6 days measured on day 7 by alamar blue assay (reference value: 96 to 101%); conditions: MSC cells, read-out: Activity
[11] = Cytotoxicity against human MSC assessed as cell viability at 10 uM treated for 6 days measured on day 7 by alamar blue assay (reference value: 96 to 101%); conditions: MSC cells, read-out: Activity
[12] = Decrease in ALP activity in human MSC using p-NPP as substrate at 5 uM after 9 days by colorimetric method relative to control; format: functional; set-up: Activity: scale not given: the % may be the effect or the level left; method in brief: as §2
[13] = Decrease in ALP activity in human MSC using p-NPP as substrate at 10 uM after 9 days by colorimetric method relative to control; format: functional; set-up: Activity: scale not given: the % may be the effect or the level left
Method in brief: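 Passage-3 bone-marrow hMSCs from healthy donors, cultured at high density in osteogenic (Os.D) medium; compound given at days 0, 3 and 6 with media change every 3 days, final 0.1% (v/v) DMSO; vehicle, 50 nM calcitriol and untreated controls. Day-9 ALP by para-nitrophenyl phosphate colorimetry, normalised to time and cell number (methylene blue); % of untreated control, 3 independent triplicate experiments ± SEM.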

[14] = Cytotoxicity against human MSC assessed as cell viability at 1 uM measured on day 1 by alamar blue assay (reference value: […] +/- 1%); conditions: MSC cells, read-out: Activity
[15] = Cytotoxicity against human MSC assessed as cell viability at 5 uM after 24 hrs measured on day 1 by alamar blue assay (reference value: […] +/- 1%); conditions: MSC cells, read-out: Activity
[16] = Cytotoxicity against human MSC assessed as cell viability at 10 uM after 24 hrs measured on day 1 by alamar blue assay (reference value: […] +/- 1%); conditions: MSC cells, read-out: Activity
[17] = Cytotoxicity against human MSC assessed as cell viability at 1 uM treated for 3 days measured on day 4 by alamar blue assay (reference value: 100 +/- 1%); conditions: MSC cells, read-out: Activity
[18] = Cytotoxicity against human MSC assessed as cell viability at 5 uM treated for 3 days measured on day 4 by alamar blue assay (reference value: 100 +/- 1%); conditions: MSC cells, read-out: Activity
[19] = Cytotoxicity against human MSC assessed as cell viability at 10 uM treated for 3 days measured on day 4 by alamar blue assay (reference value: 100 +/- 1%); conditions: MSC cells, read-out: Activity
[20] = Cytotoxicity against human MSC assessed as cell viability at 1 uM treated for 6 days measured on day 7 by alamar blue assay (reference value: 98%); conditions: MSC cells, read-out: Activity
[21] = Cytotoxicity against human MSC assessed as cell viability at 5 uM treated for 6 days measured on day 7 by alamar blue assay (reference value: 98%); conditions: MSC cells, read-out: Activity
[22] = Cytotoxicity against human MSC assessed as cell viability at 10 uM treated for 6 days measured on day 7 by alamar blue assay (reference value: 98%); conditions: MSC cells, read-out: Activity
[23] = Cytotoxicity against human MSC assessed as decrease in cell number at 10 uM after 9 days by methylene blue staining based microscopy relative to control; conditions: 216 h; method in brief: as §3
[24] = Cytotoxicity against human MSC assessed as decrease in cell number at 5 uM after 9 days by methylene blue staining based microscopy relative to control; conditions: 216 h; method in brief: as §3
[25] = test system: MSC; assay: (§4) Induction of osteogenic differentiation in human MSC assessed as increase in ALP activity at 5 uM using p-NPP as substrate after 9 days by colorimetric method relative to control; format: functional; method in brief: as §2
[26] = as §4; format: functional; method in brief: as §2
[27] = Induction of osteogenic differentiation in human MSC assessed as increase in ALP activity at 10 uM using p-NPP as substrate after 9 days by colorimetric method relative to control; format: functional; method in brief: as §2
[28] = as §1; format: functional; method in brief: as §2
[29] = test system: MSC; assay: Induction of osteogenic differentiation in human MSC assessed as increase in ALP activity using p-NPP as substrate after 9 days by colorimetric method; format: functional; method in brief: as §2
[30] = Induction of matrix mineralization in human MSC assessed as increase in calcium deposition across cell monolayer at 10 uM after 20 days by Alizarin red S staining based microscopy relative to control; format: functional
[31] = Cytotoxicity against human MSC assessed as […] in cell number at 1 to 10 uM after 9 days by methylene blue staining based microscopy relative to control; conditions: 216 h; method in brief: as §3

Row | SMILES | Activity [1] | viability at 1 day, 1 µM [3] [%] | viability at 1 day, 5 µM [4] [%] | viability at 1 day, 10 µM [5] [%] | viability at 72 h, 1 µM [6] [%] | viability at 72 h, 5 µM [7] [%] | viability at 72 h, 10 µM [8] [%] | viability at 144 h, 1 µM [9] [%] | viability at 144 h, 5 µM [10] [%] | viability at 144 h, 10 µM [11] [%] | viability at 1 day, 1 µM [14] [%] | viability at 24 h, 5 µM [15] [%] | viability at 24 h, 10 µM [16] [%] | viability at 72 h, 1 µM [17] [%] | viability at 72 h, 5 µM [18] [%] | viability at 72 h, 10 µM [19] [%] | viability at 144 h, 1 µM [20] [%] | viability at 144 h, 5 µM [21] [%] | viability at 144 h, 10 µM [22] [%] | Activity [26] [%] | other results
1 | O=c1c(O)c(-c2cc(O)c(O)c(O)c2)oc2cc(O)cc(O)c12 [MYRICETIN] | inactive | 100 | 94 | 101 | 97 | 97 | 101 | 97 | 98 | 98 | – | – | – | – | – | – | – | – | – | – | Activity [2]: Toxic; fold change (FC) [12]: 0.74; fold change (FC) [13]: 0.62
2 | O=c1cc(-c2cc(O)c(O)c(O)c2)oc2cc(O)cc(O)c12 [TRICETIN] | inactive | – | – | – | – | – | – | – | – | – | 108 | 106 | 104 | 99 | 95 | 95 | 97 | 94 | 94 | – | Activity [12]: 99%; Activity [13]: 79%; fold change (FC) [23]: 0.47; fold change (FC) [24]: 0.68
3 | O=C(O[C@@H]1Cc2c(O)cc(O)cc2O[C@@H]1c1cc(O)c(O)c(O)c1)c1cc(O)c(O)c(O)c1 [EPIGALOCATECHIN GALLATE] | inactive | 101 | 98 | 90 | 93 | 91 | 89 | 101 | 101 | 102 | – | – | – | – | – | – | – | – | – | – | Activity [25]: inactive; fold change (FC) [2]: 0.43; Activity [12]: 84%; fold change (FC) [13]: 0.75
4 | O=C1C[C@@H](c2ccccc2)Oc2cc(O)cc(O)c21 [PINOCEMBRIN] | inactive | – | – | – | – | – | – | – | – | – | 109 | 110 | 111 | 94 | 95 | 96 | 96 | 97 | 98 | 107 | Activity [27]: 121%; Activity [2]: Non-toxic
5 | COc1ccc(-c2oc3cc(O)cc(O)c3c(=O)c2O)cc1 [KAEMPFERIDE] | – | – | – | – | – | – | – | – | – | – | 112 | 112 | 111 | 95 | 95 | 95 | 97 | 98 | 99 | 237 | Activity [28]: 143%; Activity [27]: 281%; Activity [29]: Dose-dependent effect; Activity [23]: Non-toxic; fold change (FC) [30]: 3.17
6 | COc1ccc([C@@H]2CC(=O)c3c(O)cc(O)cc3O2)cc1O [HESPERETIN] | inactive | 102 | 95 | 96 | 98 | 102 | 103 | 97 | 99 | 98 | – | – | – | – | – | – | – | – | – | – | Activity [25]: inactive; fold change (FC) [27]: 1.72; Activity [31]: Toxic
7 | O=c1c(O)c(-c2ccc(O)cc2)oc2cc(O)cc(O)c12 [KAEMPFEROL] | inactive | 96 | 104 | 104 | 97 | 98 | 98 | 100 | 100 | 97 | – | – | – | – | – | – | – | – | – | 237 | fold change (FC) [26]: 1.52; Activity [27]: 268%; fold change (FC) [27]: 1.32; Activity [29]: Dose-dependent effect; Activity [31]: Toxic
